Activity calls are given as the source filed them.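 Rule for the calls: active = inhibition of 30% or more at any tested concentration; inactive = the rest.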

The target in the first assay is Aspartyl aminopeptidase (Homo sapiens) (UniProt Q9ULA0). In words: inhibition of human DNPEP peptide cleavage – biochemical, QFRET fluorogenic substrate, set 2, counter-screen for PfM18AAP inhibitor project, dose response (AID 602221). The following applies: recombinant hM18AAP, H-Glu-NHMec fluorogenic cleavage. The procedure, abridged: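 System: Recombinant human M18 aspartyl aminopeptidase | Buffer or medium: Tris pH 7.5 with CoCl2 and 2% DMSO | Times: Enzyme reaction 90 min at room temperature | Detection: Fluorescence, ex 370/em 460 nm | Evaluation: % inhibition and IC50, curve bounds fixed 0–100 | Benchmarks: no-enzyme background wells as reference | Replication: Triplicate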
(Counterscreens check selectivity or assay interference.)
As to `Oc1ccc(-c2csc(NC3CCCC3)n2)cc1O`, the IC50 (in general, the concentration that inhibits the measured activity by half) was 4.78 µM.
Still for that read-out and setting: to `Oc1ccc(CCNc2ccnc3ccccc23)cc1O` belongs 7.26 µM.
For the compound `Oc1ccc(CCNc2c3ccccc3nc3ccccc23)cc1O`, the IC50 is 0.95 µM.
Same read-out and setting: to `CN1CCN(c2nc(-c3ccc(O)c(O)c3)cs2)CC1` belongs 3.7 µM; to `CCc1ccc(NC(=O)Cc2nc(-c3ccc(O)c(O)c3)cs2)cc1`, 6.04 µM; to `Oc1ccc(-c2csc(Nc3ncccn3)n2)cc1O`, 2.25 µM.
Consider `CN1CCN(CCCc2ccc(O)c(O)c2)CC1`, for which the IC50 was 6.49 µM.
`CN1CCN(CCc2ccc(O)c(O)c2)CC1`: the IC50 was 29.3 µM.

Staying with this assay, now noted: recombinant hM18AAP, H-Glu-NHMec fluorogenic cleavage; at 100 µM (top of the series).
With `COc1ccc(CCNC(c2ccccc2)c2ccccc2)cc1OC`, the inhibition entry is “inactive”.
`COc1ccc(CCCN2CCN(C)CC2)cc1OC`: the inhibition entry was “inactive”.

The values above are taken from PubChem BioAssay AID602221 (Southern Research Specialized Biocontainment Screening …, 2012).
